≈ marks a conversion by molar mass, not a printed value.
What was measured:
Format in all cases: functional
[1] = test system: Talaromyces marneffei; test: Antifungal activity against recultured Penicillium marneffei after 3 to 4 days by serial plate dilution method; settings: for MIC: Talaromyces marneffei
How it was run: (§1)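 Sabouraud agar made from peptone, glucose and agar in water, pH 5.7. Fungal spores suspended in normal saline and used to lawn the plates, which were dried 1 h at 37 °C. Wells punched and compounds added in DMSO, with a DMSO solvent control. Triplicate plates held at 37 °C for 3–4 days. Read-out is inhibition zone diameter.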

[2] = test system: Aspergillus flavus; test: Antifungal activity against Aspergillus flavus NCIM 524 after 3 to 4 days by serial plate dilution method; settings: for MIC: Aspergillus flavus, NCIM 524; how it was run: as §1
[3] = test system: Escherichia coli; test: Antibacterial activity against Escherichia coli ATTC 25922 after 3 to 4 days by serial plate dilution method; settings: for MIC: Escherichia coli, ATTC 25922
How it was run: (§2)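 Serial dilutions in Mueller-Hinton broth in tubes, pH adjusted to 5.0 with phosphate buffer. Inoculated with a standardized bacterial suspension and incubated 16–18 h at 37 °C. MIC is the lowest concentration with no visible growth, tested over 6.25–100 µg/mL. Zones come from an agar well diffusion assay: compounds in DMSO are added to wells in seeded agar, DMSO control, triplicate plates, 37 °C for 3–4 days, inhibition zone diameter in mm.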

[4] = test system: Candida albicans; test: Antifungal activity against Candida albicans after 3 to 4 days by serial plate dilution method; settings: for MIC: Candida albicans; how it was run: as §1
[5] = test system: Staphylococcus aureus; test: Antibacterial activity against Staphylococcus aureus ATTC 25923 after 3 to 4 days by serial plate dilution method; settings: for MIC: Staphylococcus aureus, ATTC 25923; how it was run: as §2
[6] = test system: Pseudomonas aeruginosa; test: Antibacterial activity against Pseudomonas aeruginosa ATCC 27853 after 3 to 4 days by serial plate dilution method; settings: for MIC: Pseudomonas aeruginosa, ATCC 27853; how it was run: as §2
[7] = test system: Trichophyton mentagrophytes; test: Antifungal activity against recultured Trichophyton mentagrophytes after 3 to 4 days by serial plate dilution method; settings: for MIC: Trichophyton mentagrophytes; how it was run: as §1
[8] = test system: Klebsiella pneumoniae; test: Antibacterial activity against recultured Klebsiella pneumoniae after 3 to 4 days by serial plate dilution method; settings: for MIC: Klebsiella pneumoniae; how it was run: as §2
[9] = test system: Aspergillus fumigatus; test: Antifungal activity against Aspergillus fumigatus NCIM 902 after 3 to 4 days by serial plate dilution method; settings: for MIC: Aspergillus fumigatus, NCIM 902; how it was run: as §1
[10] = test system: Streptococcus pyogenes; test: Antibacterial activity against Streptococcus pyogenes after 3 to 4 days by serial plate dilution method; settings: for MIC: Streptococcus pyogenes; how it was run: as §2

SMILES	diameter of the inhibition zone (DIZ) [1]	MIC [1]	diameter of the inhibition zone (DIZ) [2]	MIC [2]	diameter of the inhibition zone (DIZ) [3]	MIC [3]	diameter of the inhibition zone (DIZ) [4]	MIC [4]	diameter of the inhibition zone (DIZ) [5]	MIC [5]	diameter of the inhibition zone (DIZ) [6]	MIC [6]	diameter of the inhibition zone (DIZ) [7]	MIC [7]	diameter of the inhibition zone (DIZ) [8]	MIC [8]	diameter of the inhibition zone (DIZ) [9]	MIC [9]	diameter of the inhibition zone (DIZ) [10]	MIC [10]
COc1ccc2nc(C)cc(-n3cc(CN(C)C)nn3)c2c1	18 mm	6.25 µg/mL (≈ 21 µM)	12 mm	6.25 µg/mL (≈ 21 µM)	14 mm	6.25 µg/mL (≈ 21 µM)	10 mm	6.25 µg/mL (≈ 21 µM)	16 mm	6.25 µg/mL (≈ 21 µM)	14 mm	6.25 µg/mL (≈ 21 µM)	10 mm	6.25 µg/mL (≈ 21 µM)	16 mm	6.25 µg/mL (≈ 21 µM)	16 mm	6.25 µg/mL (≈ 21 µM)	14 mm	6.25 µg/mL (≈ 21 µM)
CCN(CC)Cc1cn(-c2cc(C)nc3ccc(OC)cc23)nn1	<10 mm	25 µg/mL (≈ 76.8 µM)	11 mm	12.5 µg/mL (≈ 38.4 µM)	14 mm	6.25 µg/mL (≈ 19.2 µM)	11 mm	12.5 µg/mL (≈ 38.4 µM)	12 mm	6.25 µg/mL (≈ 19.2 µM)	12 mm	6.25 µg/mL (≈ 19.2 µM)	10 mm	12.5 µg/mL (≈ 38.4 µM)	12 mm	6.25 µg/mL (≈ 19.2 µM)	10 mm	12.5 µg/mL (≈ 38.4 µM)	14 mm	6.25 µg/mL (≈ 19.2 µM)
COc1ccc2nc(C)cc(-n3cc(CN4CCCC4)nn3)c2c1	10 mm	12.5 µg/mL (≈ 38.7 µM)	11 mm	12.5 µg/mL (≈ 38.7 µM)	10 mm	12.5 µg/mL (≈ 38.7 µM)	10 mm	12.5 µg/mL (≈ 38.7 µM)	10 mm	12.5 µg/mL (≈ 38.7 µM)	12 mm	12.5 µg/mL (≈ 38.7 µM)	12 mm	12.5 µg/mL (≈ 38.7 µM)	11 mm	12.5 µg/mL (≈ 38.7 µM)	10 mm	12.5 µg/mL (≈ 38.7 µM)	11 mm	12.5 µg/mL (≈ 38.7 µM)
COc1ccc2nc(C)cc(-n3cc(CN4CCCCC4)nn3)c2c1	12 mm	12.5 µg/mL (≈ 37 µM)	10 mm	12.5 µg/mL (≈ 37 µM)	10 mm	12.5 µg/mL (≈ 37 µM)	10 mm	12.5 µg/mL (≈ 37 µM)	<10 mm	50 µg/mL (≈ 148 µM)	<10 mm	50 µg/mL (≈ 148 µM)	10 mm	12.5 µg/mL (≈ 37 µM)	<10 mm	50 µg/mL (≈ 148 µM)	10 mm	12.5 µg/mL (≈ 37 µM)	10 mm	12.5 µg/mL (≈ 37 µM)
COc1ccc2nc(C)cc(-n3cc(CN4CCC(c5ccccc5)CC4)nn3)c2c1	<10 mm	50 µg/mL (≈ 121 µM)	<10 mm	50 µg/mL (≈ 121 µM)	10 mm	12.5 µg/mL (≈ 30.2 µM)	<10 mm	50 µg/mL (≈ 121 µM)	10 mm	12.5 µg/mL (≈ 30.2 µM)	12 mm	12.5 µg/mL (≈ 30.2 µM)	<10 mm	50 µg/mL (≈ 121 µM)	11 mm	12.5 µg/mL (≈ 30.2 µM)	<10 mm	50 µg/mL (≈ 121 µM)	11 mm	12.5 µg/mL (≈ 30.2 µM)
COc1ccc2nc(C)cc(-n3cc(CN4CCN(C)CC4)nn3)c2c1	16 mm	6.25 µg/mL (≈ 17.7 µM)	16 mm	6.25 µg/mL (≈ 17.7 µM)	20 mm	6.25 µg/mL (≈ 17.7 µM)	14 mm	6.25 µg/mL (≈ 17.7 µM)	16 mm	6.25 µg/mL (≈ 17.7 µM)	14 mm	6.25 µg/mL (≈ 17.7 µM)	14 mm	6.25 µg/mL (≈ 17.7 µM)	14 mm	6.25 µg/mL (≈ 17.7 µM)	18 mm	6.25 µg/mL (≈ 17.7 µM)	16 mm	6.25 µg/mL (≈ 17.7 µM)

— ChEMBL document CHEMBL1240415, “Design, synthesis and antimicrobial activities of some new quinoline derivatives carrying 1,2,3-triazole moiety” (2010)
